Among the data in PubChem BioAssay are viability, differential viability (reversal) and inhibition values, retold here.

Each structure is given as a SMILES string. Activity calls are given as the source filed them.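 Rule for the calls, unless noted: active = viability at or below 30% in both replicate assays; inconclusive = viability at or below 30% in just one of the two assays; inactive = the rest.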

Assay [1] in a line: SK-BR-3 cell growth inhibitors, pilot screen, 24 h, human (AID 572;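 active = viability at or below 10% of carrier control in both of two separate runs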;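 note: compound exposure lasted between 18 and 24 h rather than exactly 24 h; 100% = carrier-treated control wells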). As to conditions: SK-BR-3 viability, CellTiter-Glo luminescence, at 10 µM, stronger effect = lower value.
Assay [2] in a line: HUVEC growth inhibition – cell-based, human, primary screen (AID 575).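 Note: 100% = median of untreated cell wells with 0.1% DMSO on each plate.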 The note with it: HUVEC proliferation, CellTiter-Glo luminescence, 72 h; at 10 µM; stronger effect = lower value. In outline: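 Assay system: Primary human umbilical vein endothelial cells | Quantity: 1250 cells per well | Medium: Supplemented EBM, 2% fetal bovine serum | Detection: CellTiter-Glo luminescence measuring cellular ATP | Read-out: % viability vs DMSO wells | Plate: Collagen-coated 384-well format | Times: 72 h exposure, 37 °C, 5% CO2, 30 min RT equilibration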

Assay [3] in a line: growth inhibitors of H69AR lung tumor, primary screen, human, duplicate replicates (AID 580;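 active = viability at or under a set limit in both replicates, limit being median viability minus 3 SD, cut at about 48% in these data, passing the limit was not always enough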;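 note: 100% = mean luminescence of untreated wells and 0% = no signal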). The note with it: H69AR lung tumor cells viability, ATP luminescence, 72 h; at 10 µM; stronger effect = lower value.
Assay [4] can be described thus: reversal of MRP1-mediated doxorubicin resistance, pilot screen, H69AR cells, doxorubicin co-treatment (AID 601;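 active = viability loss from added drug above about 55%, and viability with drug at most 40%, in both replicates, limit read from the data, passing the limit was not always enough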). The note with it: CellTiter-Glo, 72 h, at 10 µM; for differential viability (reversal): stronger effect = higher value.
A short description of assay [5]: 384-well plate pilot, post-Golgi transport modulator project, inhibition of yeast transport mutant growth (AID 636; in the data active = inhibition above about 31%). As to conditions: absorbance 615 nm, about 18 h, stronger effect = higher value.
The nature of assay [6]: growth suppression of yeast trafficking mutant, preliminary HTS, modulators of trafficking downstream of Golgi apparatus project, 1536-format plate, OD 615 nm (AID 637; in the data active = inhibition above about 30%). As to conditions: yeast transport mutant growth, absorbance 615 nm, 18 h; stronger effect = higher value.
The mark [7] stands for this setting: H69AR cells + 2 uM doxorubicin, measured here: viability with 2 uM doxorubicin, stronger effect = lower value.
The mark [8] stands for this setting: H69AR cells, compound alone cytotoxicity.

Regarding `Cc1c(C)[n+](=O)c2c(n1[O-])CCCCC2`, the viability in assay [1] is 89% (inactive); in assay [2], 93.5% (inactive); in assay [3], 96% (inactive); in assay [4] (setting [7]) it was 86.3%; in assay [4] (setting [8]) it was 96%. In assay [4] (H69AR cells + 2 uM doxorubicin), the differential viability (reversal) was 9.67% (inactive). Further, the inhibition is -1.43% (inactive) in assay [5] and -2.3% (inactive) in assay [6].
On to `COc1ccc(S(=O)(=O)Nc2cccc(C)n2)c2ccccc12`, for which the viability is 94% (inactive) in assay [1]; 109% (inactive) in assay [2]; 100% (inactive) in assay [3]; 86.2% in assay [4] (setting [7]); 100% in assay [4] (setting [8]). The differential viability (reversal) in assay [4] (H69AR cells + 2 uM doxorubicin) is 13.8% (inactive). Further, the inhibition in assay [5] was -2.08% (inactive); in assay [6], 4.43% (inactive).
`O=C(c1ccccc1)c1ccc(N2CCNCC2)cc1`: the viability is 129% (inactive) in assay [1]; 96.4% (inactive) in assay [2]; 84.5% (inactive) in assay [3]; 89.9% in assay [4] (setting [7]); 84.5% in assay [4] (setting [8]). Further, the differential viability (reversal) in assay [4] (H69AR cells + 2 uM doxorubicin) was -5.36% (inactive). Moreover, the inhibition is -2.05% (inactive) in assay [5] and 6.91% (inactive) in assay [6].
On to `Cc1noc(C)c1C(=O)N1CCN(C(=O)c2sc3cc(Cl)ccc3c2Cl)CC1`, for which the viability was 103% (inactive) in assay [1]; 106% (inactive) in assay [2]; 89% (inactive) in assay [3]; 80.5% in assay [4] (setting [7]); 89% in assay [4] (setting [8]). The differential viability (reversal) in assay [4] (H69AR cells + 2 uM doxorubicin) was 8.48% (inactive). Further, the figures for the inhibition in assay [5] and in assay [6] were -5.14% (inactive) and -1.64% (inactive), respectively.
On to `CCOc1cc2[nH]c(=O)n(CCCCC(=O)NCc3ccco3)c(=O)c2cc1OCC`, for which the viability was 88% (inactive) in assay [1]; 90.7% (inactive) in assay [2]; 82.5% (inactive) in assay [3]; 95.3% in assay [4] (setting [7]); 82.5% in assay [4] (setting [8]). In addition, the differential viability (reversal) in assay [4] (H69AR cells + 2 uM doxorubicin) was -12.7% (inactive). Moreover, the figures for the inhibition in assay [5] and in assay [6] were -2.34% (inactive) and 1.97% (inactive), respectively.
For `CCc1ccccc1NC(=O)CSC1=C(C#N)C(c2ccc(O)c(OC)c2)C2=C(CCCC2=O)N1` (centres undefined), the viability is 112% (inactive) in assay [1]; 105% (inactive) in assay [2]; 47.9% (active) in assay [3]; 78.1% in assay [4] (setting [7]); 47.9% in assay [4] (setting [8]). The differential viability (reversal) in assay [4] (H69AR cells + 2 uM doxorubicin) was -30.2% (inactive). In addition, the figures for the inhibition in assay [5] and in assay [6] were -8.08% (inactive) and 5.65% (inactive), respectively.
As for `O=C1OCCC1Sc1ncnc2sccc12` (centres undefined), the viability was 78% (inactive) in assay [1]; 107% (inactive) in assay [2]; 104% (inactive) in assay [3]; 82.3% in assay [4] (setting [7]); 104% in assay [4] (setting [8]). For the same molecule, the differential viability (reversal) in assay [4] (H69AR cells + 2 uM doxorubicin) was 21.8% (inactive). Further, the inhibition in assay [5] was -4.93% (inactive); in assay [6], -2.18% (inactive).
Take `COc1ccc(NC(=O)c2oc3ccccc3c2NC(=O)c2ccco2)cc1`: the viability is 90% (inactive) in assay [1]; 88.8% (inactive) in assay [2]; 78.4% (inactive) in assay [3]; 78.8% in assay [4] (setting [7]); 78.4% in assay [4] (setting [8]). In addition, the differential viability (reversal) in assay [4] (H69AR cells + 2 uM doxorubicin) is -0.385% (inactive). The inhibition in assay [5] was -4.59% (inactive); in assay [6] it was -4.92% (inactive).
Turning to `COc1ccc(OC)c(Nc2nc(-c3sc(N)nc3C)cs2)c1`, the viability in assay [1] was 97% (inactive); in assay [2] it was 55.3% (inactive); in assay [3], 78% (inactive); in assay [4] (setting [7]) it was 75.1%; in assay [4] (setting [8]), 78%. Further, in assay [4] (H69AR cells + 2 uM doxorubicin), the differential viability (reversal) is 2.88% (inactive). In addition, the inhibition in assay [5] is -6.49% (inactive); in assay [6], -0.91% (inactive).
With `COc1cccc(-c2nnc(NC(=O)Cc3cccs3)s2)c1`, the viability in assay [1] was 88% (inactive); in assay [2] it was 84.8% (inactive); in assay [3], 82.6% (inactive); in assay [4] (setting [7]), 96.8%; in assay [4] (setting [8]), 82.6%. In addition, the differential viability (reversal) in assay [4] (H69AR cells + 2 uM doxorubicin) is -14.2% (inactive). Further, the figures for the inhibition in assay [5] and in assay [6] were -5.34% (inactive) and 5.16% (inactive), respectively.
As for `CC1(C)C2CCC1(C)C(OC(=O)CSc1nc(N)cc(=O)[nH]1)C2` (centres undefined), the viability in assay [1] is 104% (inactive); in assay [2] it was 94.2% (inactive); in assay [3] it was 92.8% (inactive); in assay [4] (setting [7]), 86.1%; in assay [4] (setting [8]), 92.8%. For the same molecule, the differential viability (reversal) in assay [4] (H69AR cells + 2 uM doxorubicin) was 6.73% (inactive). Moreover, the inhibition in assay [5] is -2.53% (inactive); in assay [6], -6.91% (inactive).
In the case of `O=C(NCCCN1CCN(c2cccc(Cl)c2)CC1)c1ccc(N2CCCC2=O)cc1`, the viability was 69% (inactive) in assay [1]; 76.1% (inactive) in assay [2]; 89.1% (inactive) in assay [3]; 94.5% in assay [4] (setting [7]); 89.1% in assay [4] (setting [8]). For the same molecule, in assay [4] (H69AR cells + 2 uM doxorubicin), the differential viability (reversal) was -5.41% (inactive). Also, the inhibition is -1.1% (inactive) in assay [5] and 4.91% (inactive) in assay [6].
As to `COCCNC(=O)c1snc2ccc(Cl)cc12`, the viability was 89% (inactive) in assay [1]; 83.4% (inactive) in assay [2]; 102% (inactive) in assay [3]; 91.5% in assay [4] (setting [7]); 102% in assay [4] (setting [8]). Moreover, in assay [4] (H69AR cells + 2 uM doxorubicin), the differential viability (reversal) was 10.2% (inactive). Further, the inhibition in assay [5] is 4.42% (inactive); in assay [6], 4.43% (inactive).
Regarding `CCOc1ccc(S(=O)(=O)Nc2ccc(Cl)cn2)c(C)c1C`, the viability was 121% (inactive) in assay [1]; 91% (inactive) in assay [2]; 87.6% (inactive) in assay [3]; 90.4% in assay [4] (setting [7]); 87.6% in assay [4] (setting [8]). For the same molecule, the differential viability (reversal) in assay [4] (H69AR cells + 2 uM doxorubicin) was -2.8% (inactive). Moreover, the inhibition in assay [5] was -5.06% (inactive); in assay [6] it was 4.43% (inactive).
As to `Cc1c(NC(=O)C(C)OC(=O)c2cc3c4ccccc4n(C)c3s2)c(=O)n(-c2ccccc2)n1C` (centres undefined), the viability in assay [1] was 94% (inactive); in assay [2], 80.8% (inactive); in assay [3] it was 78.4% (inactive); in assay [4] (setting [7]), 88.4%; in assay [4] (setting [8]), 78.4%. Besides, in assay [4] (H69AR cells + 2 uM doxorubicin), the differential viability (reversal) was -10% (inactive). Besides, the inhibition is -11.4% (inactive) in assay [5] and 1.13% (inactive) in assay [6].
On to `O=C(c1nn2cccnc2c1Cl)N1CCN(c2ccccc2)CC1`, for which the viability was 66% (inactive) in assay [1]; 102% (inactive) in assay [2]; 108% (inactive) in assay [3]; 97.8% in assay [4] (setting [7]); 108% in assay [4] (setting [8]). In assay [4] (H69AR cells + 2 uM doxorubicin), the differential viability (reversal) is 10.1% (inactive). The inhibition in assay [5] was -6.99% (inactive); in assay [6], 3.82% (inactive).
With `Cc1ccc(CN2C(=O)CCC2C(=O)NCCCN2CCCC(C)C2)cc1` (centres undefined), the viability was 82% (inactive) in assay [1]; 113% (inactive) in assay [2]; 97.4% (inactive) in assay [3]; 88.4% in assay [4] (setting [7]); 97.4% in assay [4] (setting [8]). In addition, the differential viability (reversal) in assay [4] (H69AR cells + 2 uM doxorubicin) is 8.96% (inactive). Moreover, the inhibition in assay [5] is -3.07% (inactive); in assay [6], -3.45% (inactive).
With `c1coc(CN(Cc2cccs2)Cc2nnnn2C2CCCCC2)c1`, the viability is 74% (inactive) in assay [1]; 83.2% (inactive) in assay [2]; 75.7% (inactive) in assay [3]; 80.4% in assay [4] (setting [7]); 75.7% in assay [4] (setting [8]). Besides, the differential viability (reversal) in assay [4] (H69AR cells + 2 uM doxorubicin) is -4.73% (inactive). For the same molecule, the inhibition in assay [5] was -3.84% (inactive); in assay [6], 0% (inactive).
